This is a sample that favours compounds with a hit; in the whole collection about 2.6% have one here.
STEP block: inhibitors of human striatal-enriched phosphatase STEP. recombinant STEP, OMFP fluorogenic substrate, fluorescence. inhibition, % at 20 µM. hit rate 0.25% among 360,000. P54829;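 active = inhibition at 20 µM, scaled per plate between control wells, above about 37%, limit read from the data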;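 also: 0% = DMSO with enzyme and substrate and 100% = substrate only without enzyme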
Target sequence (P54829 whole entry, looked up): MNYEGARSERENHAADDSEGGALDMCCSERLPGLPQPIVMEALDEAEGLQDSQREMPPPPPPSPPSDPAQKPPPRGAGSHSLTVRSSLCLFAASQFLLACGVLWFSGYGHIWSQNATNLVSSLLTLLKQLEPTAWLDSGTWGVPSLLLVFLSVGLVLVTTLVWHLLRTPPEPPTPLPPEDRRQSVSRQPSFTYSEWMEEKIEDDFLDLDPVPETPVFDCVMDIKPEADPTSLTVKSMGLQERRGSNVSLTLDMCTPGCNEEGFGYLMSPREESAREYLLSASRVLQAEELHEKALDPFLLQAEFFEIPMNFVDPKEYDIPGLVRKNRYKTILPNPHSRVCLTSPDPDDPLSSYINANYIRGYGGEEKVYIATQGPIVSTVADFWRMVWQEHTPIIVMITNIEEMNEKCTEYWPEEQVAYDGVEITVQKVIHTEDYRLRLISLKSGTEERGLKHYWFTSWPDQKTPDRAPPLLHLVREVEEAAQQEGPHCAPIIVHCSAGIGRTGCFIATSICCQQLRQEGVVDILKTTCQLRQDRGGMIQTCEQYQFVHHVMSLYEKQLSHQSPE
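medium = Bis-Tris buffer pH 6.0, 2.5 mM DTT, 0.005% Tween 20 | test system = STEP (striatal-enriched tyrosine phosphatase) enzyme, cell-free | measure = normalized % inhibition | compound dosing = 20 µM, 1% DMSO | also added = 25 µM OMFP | schedule = reaction 20 min, ambient temperature | measured by = fluorescence read at 480 nm ex / 540 nm em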
rCAG RNA binder: r(CAG) repeat RNA binding; hit rate 1.3% among 370,000; inhibition, % at 3 µM; TO-PRO-1 dye displacement fluorescence; AID 651821;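 active = inhibition above the plate cutoff, the mean of all test compounds on that plate plus 3 SD, cut at about 35% in these data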;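 also: 0% = DMSO alone and 100% = 100 µM mitoxantrone as full dye displacement; higher means more dye released from RNA so lower well fluorescence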
LMPTP inh: LMPTP (human) inhibition; hit rate 0.22% among 360,000; recombinant LMPTP-A, OMFP fluorogenic substrate, fluorescence intensity; AID 651560; inhibition, % at 20 µM; P24666;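 active = compounds that cut the enzyme signal by at least half of the control window in the single-dose screen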;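 also: plate controls were DMSO wells with enzyme plus substrate for no effect and substrate without enzyme for full effect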
Target sequence (P24666 whole entry, looked up): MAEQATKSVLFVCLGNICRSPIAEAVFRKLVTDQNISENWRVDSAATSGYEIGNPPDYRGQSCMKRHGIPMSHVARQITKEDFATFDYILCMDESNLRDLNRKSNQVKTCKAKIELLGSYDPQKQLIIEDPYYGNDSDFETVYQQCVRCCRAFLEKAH
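material = LMPTP-A | quantity = 0.625 nM enzyme | reagent = OMFP substrate, 400 µM final | buffer or medium = Bis-Tris pH 6.0, DTT, detergent | detection = endpoint fluorescence intensity from OMFP dephosphorylation | dosing = single 20 µM dose | read-out basis = % inhibition relative to no-enzyme and uninhibited control wells | control set = no-enzyme and uninhibited controls | timing = 50 min at room temperature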
Scp-1 inhibitor: Scp-1 (human) phosphatase inhibition; Q9GZU7; Recombinant Scp1, phosphopeptide, malachite green phosphate absorbance; inhibition, % at 20 µM; hit rate 0.88% among 340,000; AID 493091;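 active = inhibition above about 50% at 20 µM, limit read from the data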;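 also: plate controls were DMSO wells with enzyme for no effect and wells lacking enzyme for full effect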
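Incubation: 45 min enzyme reaction at room temperature / System: truncated SCP-1 phosphatase (76-261aa) / Reagent: Phospho 17-mer peptide substrate / Buffer or medium: Acidic Tris acetate buffer with magnesium and detergent / Signal: absorbance at 630 nm / Doses: one concentration, 20 µM, with 1.0% DMSO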
NadD block: blocks S. aureus nicotinate mononucleotide adenylyltransferase. purified NadD enzyme, colorimetric absorbance read-out. inhibition, % at 20 µM. hit rate 0.78% among 360,000. AID 602399; in the data active = inhibition above about 26%
rCAG bind conf: r(CAG) RNA repeat binding, confirmation; shares compounds with rCAG RNA binder; TO-PRO-1 dye displacement fluorescence; inhibition, % at 3 µM; hit rate 70% among 4,300; AID 652065;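 active = inhibition above a per-plate cutoff, the mean inhibition of sample wells plus 3 SD, cut at about 35% in these data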;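 also: loss of TO-PRO-1 fluorescence as compound displaces dye from 1x1 AA loop RNA; 0% = DMSO only wells and 100% = 100 µM mitoxantrone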
DNA CAG counter: disrupts DNA CAG TO-PRO-1 complex, flagging rCAG hits; hit rate 94% among 4,300; inhibition, % at 3 µM; AID 652068; shares compounds with rCAG RNA binder; d(CAG) DNA oligo TO-PRO-1 dye displacement, fluorescence;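 active = inhibition above its plate's cutoff, the mean test-well inhibition plus 3 SD, cut at about 4.8% in these data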;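 also: 0% = DNA dye mix with DMSO and 100% = 100 µM mitoxantrone; hits displace the dye from DNA and so lower well fluorescence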
DNA CAG DR: DNA CAG dye complex inhibition, dose response counter-screen; shares compounds with rCAG RNA binder; DNA CAG/GTC duplex TO-PRO-1 dye displacement fluorescence; IC50, µM; hit rate 20% among 250; in the data active = IC50 below about 10 µM
* hit, by the source's call; i = inactive; nt = no result shown.

SMILES | STEP block | rCAG RNA binder | LMPTP inh | Scp-1 inhibitor | NadD block | rCAG bind conf | DNA CAG counter | others
O=C(Nc1ncnc2c1C(c1ccccc1)c1c(ccc3ccccc13)O2)c1ccccc1 (centres undefined) | 2 | 7 | 3 | -9 | 26 | nt | nt
Cc1ccc2c(=O)cc(C(=O)Nc3ccc(S(=O)(=O)Nc4onc(C)c4C)cc3)oc2c1 | 0 | 61* | 1 | -13 | 0 | 37* | 11*
COc1ccc(-c2c(Cc3ccccc3)nc(NC(=O)c3ccccc3)n2Cc2ccccc2)cc1 | nt | 8 | nt | nt | nt | nt | nt
Cc1noc(NS(=O)(=O)c2ccc(NC(=O)c3ccc(F)cc3)cc2)c1C | -1 | 8 | 0 | -8 | 0 | nt | nt
CCOC(=O)Cc1csc(NC(=O)Nc2ccc(Cl)cc2)n1 | 0 | 40* | 1 | -11 | -6 | 43* | 17*
CC(C)C[C@H]1CN([C@@H](Cc2ccccc2)CN2CCC[C@@H]2CN2C(=O)C(=O)NC[C@@H]2Cc2ccc(O)cc2)C(=O)C(=O)N1CC1CCCCCC1 | 4 | 8 | 2 | nt | 12 | nt | nt
CCOC(=O)c1ccccc1-c1csc(NS(=O)(=O)c2ccc(Cl)cc2)n1 | -1 | 76* | 0 | -1 | 8 | 70* | 33* | DNA CAG DR=i
CCOc1cc(-c2c(C#N)c(=O)[nH]c3c2c(C)nn3-c2ccc(F)cc2)ccc1O | -5 | 48* | -1 | -5 | 2 | 27 | 6.6*
Cc1ccc2sc(NNC(=O)C3COc4ccccc4O3)nc2c1C (centres undefined) | 1 | 11 | -1 | -7 | 0 | nt | nt
COc1ccc(NC(=O)c2c(NC(=O)CCC(=O)O)sc(-c3ccccc3)c2C)cc1 | 2 | 50* | 1 | -10 | 7 | 57* | 12* | DNA CAG DR=>30
CN(Cc1ccccc1)S(=O)(=O)c1cccc(C(=O)OCc2ccccc2Cl)c1 | nt | 5 | nt | nt | nt | nt | nt
O=C(/C=C\c1ccc(-c2ccccc2)o1)c1ccccc1 | -1 | 14 | 1 | -5 | 27 | nt | nt
Cc1ccc(-n2c(Cc3cccs3)nnc2SCC(=O)Nc2ccc(OCc3ccccc3)cc2)cc1 | nt | 7 | nt | nt | nt | nt | nt
COC(=O)[C@]12C[C@H](CC(=O)N3CCSCC3)C(=O)N(Cc3ccc(Cl)cc3Cl)C1=C[C@H](COCc1ccccc1)O[C@@H]2C | nt | 6 | nt | nt | nt | nt | nt
CC(C)OCc1c(C(=O)OC/C(O)=C(\C#N)c2nc3ccccc3[nH]2)oc2ccccc12 | -4 | 4 | -2 | -3 | 8 | nt | nt
CC(C)CNC(=O)COC(=O)c1c2c(nc3ccccc13)/C(=C\c1cccs1)CC2 | 0 | 20 | 6 | 7 | 12 | nt | nt
Cc1ccc2oc(C(=O)NCc3ccc(S(N)(=O)=O)cc3)cc(=O)c2c1 | -1 | 2 | -2 | -1 | -2 | nt | nt
Cc1cc(=O)[nH]c(SCC(=O)Nc2nc(-c3ccccc3)cs2)n1 | 0 | 36* | 1 | 0 | 3 | 33 | 9.5*
O=C(c1cc(Br)c(Br)s1)N1CCN(C/C=C/c2ccccc2)CC1 | 0 | 36* | 4 | -1 | -5 | 3 | 3
CSc1nnc(N2C(=O)C(O)=C(C(=O)c3ccc(C)o3)C2c2ccc(C)cc2)s1 (centres undefined) | 2 | 39* | 13 | -11 | 15 | 32 | 5.6*
CCCCc1ccc(S(=O)(=O)NC(=O)C2(C)CCN2C(=O)Cc2ccccc2)cc1 (centres undefined) | 2 | 39* | -2 | nt | -1 | 29 | 4.8*
C#CCOCCOCCOCCNc1nc(N2CCN(C(=O)CCCCCCCCCCNC(=O)[C@@H](CCSC)n3cc(CCO)nn3)CC2)nc(N2CCN(C(=O)CCCCCCCCCCNC(=O)[C@H](CO)n3cc(CCCCCN)nn3)CC2)n1 | 8 | nt | -1 | 16 | 23 | nt | nt
O=C(CSc1ccccn1)Nc1nc2ccccc2s1 | -1 | -3 | 0 | -8 | -3 | nt | nt
CC(C)(C)c1ccc(C(=O)N/C(=C\c2ccco2)C(=O)Nc2ccccc2C(=O)O)cc1 | 4 | 62* | -1 | 7 | 5 | 68* | 29*
Cn1c(SCC(=O)Nc2ccccc2)nnc1-c1ccc(NC(=O)CCc2ccccc2)cc1 | -1 | -3 | -1 | 0 | 14 | nt | nt
SMILES | STEP block | rCAG RNA binder | LMPTP inh | Scp-1 inhibitor | NadD block | rCAG bind conf | DNA CAG counter | others
Nc1ccc2nc(-c3ccccc3)[nH]c2c1 | -1 | 2 | 1 | -3 | -1 | nt | nt
O=C(NN1C(=O)/C(=C/c2ccc(O)c([N+](=O)[O-])c2)SC1=S)c1ccccc1Cl | 10 | 39* | 3 | 9 | 1 | 15 | 5.5*
O=S(=O)(O)c1cccc(N=Nc2c(O)ccc3ccccc23)c1 | 9 | 38* | 10 | -7 | -2 | 36* | 9.7*
COC(=O)c1cc2c(c3c4cc(F)ccc4n(S(=O)(=O)c4ccc(C)cc4)c13)C(=O)N(Cc1ccc(C(F)(F)F)cc1)C2 | nt | 8 | nt | nt | nt | nt | nt
COC(=O)c1sc(NC(=O)/C=C/c2ccc(C)cc2)nc1C | -1 | 1 | 16 | -4 | -8 | nt | nt
O=C(O)[C@H](Cc1ccccc1)N1C(=O)c2c(Cl)c(Cl)c(Cl)c(Cl)c2C1=O | 7 | 50* | 0 | 4 | 11 | 63* | 28*
CCc1nnc(NS(=O)(=O)c2ccc(NC(=S)NC(=O)c3ccc(OC)cc3)cc2)s1 | -2 | 70* | -1 | -8 | 8 | 67* | 33*
Oc1nc(Nc2ccc(F)cc2)sc1/C=C1\C=Nc2ccccc21 | -2 | 48* | 1 | -13 | 9 | 25 | 14*
CCN1CCCCC(NC(=O)c2ccc(F)cc2)C1=O (centres undefined) | nt | 1 | nt | nt | nt | nt | nt
CN(C)c1ncc(C2=C(Cl)C(=O)C(N3CCCC3)=C(Cl)C2=O)s1 | 7 | 65* | 14 | 18 | 25 | 55* | 24* | DNA CAG DR=i
Cn1cc(/C=C2/SC(=O)N(CC(=O)Nc3ccc4c(c3)OCO4)C2=O)c2ccccc21 | 0 | 9 | 0 | 1 | 5 | nt | nt
O=S(=O)(Nc1cccc(-n2cnnn2)c1)c1cc(Br)ccc1Br | 3 | 36* | 1 | 1 | -7 | 21 | 4.9*
O=C1CC(N(CCc2ccccc2)C(=S)Nc2ccccc2)C(=O)N1c1ccc(Br)cc1 (centres undefined) | -5 | 23 | 5 | -13 | 3 | nt | nt
Clc1ccc([C@H]2OC[C@@]3(CNCc4ccccn4)CS[C@H](c4ccc(Cl)cc4)N23)cc1 | nt | 2 | nt | nt | nt | nt | nt
Cc1ccc2nc(Cl)c(/C=N/Nc3ccc(C(=O)O)cc3)cc2c1 | 4 | 41* | 1 | 2 | 0 | 23 | 5.3*
COC1=C[C@H](C(=O)NCc2ccc(Br)cc2)[C@H](C)[C@@H](c2ccccc2)CC1=O | nt | 6 | nt | nt | nt | nt | nt
O=c1oc2ccccc2c(Nc2cc3ccccc3cc2O)c1[N+](=O)[O-] | -1 | 41* | 4 | 3 | 6 | 56* | 20*
